From ChEMBL document CHEMBL2176990, “Synthesis and biological evaluation of 5-benzylidenepyrimidine-2,4,6(1H,3H,5H)-trione derivatives for the treatment of obesity-related nonalcoholic fatty liver disease” (J Med Chem, 2012)
Calls of active or inactive are those of the source. The calls are words filed in the database; no cut-off is given here.

What was measured:
Rattus norvegicus = test: Toxicity in Wistar rat high fat diet-induced NAFLD model assessed as effect on food intake at 150 mg/kg, po qd for 4 weeks; type: organism-based; set-up: dose 150 mg/kg, route oral; conditions: in vivo, 672 h
Outline: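 Male Wistar rats (160−180 g) fed high-fat diet (50.55% calories from fat), n = 10 per group. Dosed orally at 150 mg/kg/day for 4 weeks. Body, liver and fat weights and food intake recorded. Serum lipids, AST, ALT and glucose measured on a biochemistry analyzer. Fasting insulin measured by kit; adiponectin and leptin by ELISA. Mean ± SD; percent change vs HFD group.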

HepG2 [1] = test: Reduction of glucose consumption in insulin-resistant human HepG2 cells at 10 uM after 24 hrs by glucose oxidase method; type: functional, cell-based
Outline: (§1)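 HepG2 cells in DMEM (22.2 mM glucose) with 10% FBS, exposed to 0.1 μM insulin from plating for 2 days. At confluence, given fresh 22.2 mM glucose DMEM with test agents for 24 h. Medium glucose measured by glucose oxidase. Consumption = blank minus remaining glucose, normalized to MTT. Three independent experiments.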

HepG2 [2] = test: Reduction of glucose consumption in insulin-resistant human HepG2 cells at 10 uM after 24 hrs by glucose oxidase method in presence of 0.1 uM of insulin; type: functional, cell-based; outline: as §1
HepG2 [3] = test: Reduction of glucose consumption in insulin-resistant human HepG2 cells at 10 uM after 24 hrs by glucose oxidase method in presence of 22.2 mM of glucose; type: functional, cell-based; outline: as §1
3T3-L1 [4] = test: Down-regulation of […] expression in mouse 3T3L1 cells at 10 uM after 24 hrs by ELISA; type: functional
Outline: (§2)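 3T3-L1 preadipocytes grown to 2 days post-confluence. Differentiated with 0.5 mM IBMX, 0.25 μM dexamethasone and 1 μg/mL insulin for 2 days, then insulin alone for 2 days, then 10% FBS DMEM. On day 12, treated 24 h; secreted adiponectin and leptin measured by ELISA. Three independent experiments.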

3T3-L1 [5] = test: Up-regulation of adiponectin expression in mouse 3T3L1 cells at 10 uM after 24 hrs by ELISA; type: functional; outline: as §2

With CN(C)C(=N)N=C(N)N [METFORMIN] the Activity (Rattus norvegicus) was “Non-toxic”.

For N#Cc1cccnc1N1CCC(Oc2ccc(C=C3C(=O)NC(=O)NC3=O)cc2)CC1, the Activity (HepG2 [1]) was “inactive” and the Activity (HepG2 [2]) was “inactive”.

For O=C1NC(=O)C(=Cc2ccc(CNC3CCN(c4ccc([N+](=O)[O-])cn4)CC3)cc2)C(=O)N1, the Activity (HepG2 [1]) was “inactive” and the Activity (HepG2 [2]) was “inactive”.

For O=C1NC(=O)C(=Cc2ccc(OC3CCN(C(=O)c4ccc(Cl)cn4)CC3)cc2)C(=O)N1, the Activity (HepG2 [1]) was “inactive” and the Activity (HepG2 [2]) was “inactive”.

With O=C1NC(=O)C(=Cc2ccc(OC3CCN(C(=O)c4cccc(Cl)n4)CC3)cc2)C(=O)N1 the Activity (HepG2 [1]) was “inactive” and the Activity (HepG2 [2]) was “inactive”.

O=C1NC(=O)C(=Cc2ccc(OC3CCN(c4ccc([N+](=O)[O-])cn4)CC3)cc2)C(=O)N1 was tested, and the Activity (HepG2 [1]) was “inactive” and the Activity (HepG2 [2]) was “inactive”.

With CN(CCOc1ccc(CC2SC(=O)NC2=O)cc1)c1ccccn1 (configuration not stated) [ROSIGLITAZONE] the Activity (HepG2 [3]) was “Active”, the Activity (3T3-L1 [4]) was 118.8 pg/mL and the Activity (3T3-L1 [5]) was 236 pg/mL. The Activity (HepG2 [2]) was “Active”.

O=C1NC(=O)C(=Cc2ccc(C(=O)N3CCC(Nc4cc([N+](=O)[O-])ccn4)CC3)cc2)C(=O)N1 was tested, and the Activity (HepG2 [1]) was “inactive” and the Activity (HepG2 [2]) was “inactive”.

For O=C1NC(=O)C(=Cc2ccc(OC3CCN(C(=O)c4ccccn4)CC3)cc2)C(=O)N1, the Activity (HepG2 [1]) was “inactive” and the Activity (HepG2 [2]) was “inactive”.

For N#Cc1cccnc1N1CCC(NC(=O)c2ccc(C=C3C(=O)NC(=O)NC3=O)cc2)CC1, the Activity (HepG2 [1]) was “inactive” and the Activity (HepG2 [2]) was “inactive”.

With O=C1NC(=O)C(=Cc2ccc(OC3CCN(C(=O)c4cccnc4)CC3)cc2)C(=O)N1 the Activity (HepG2 [1]) was “inactive” and the Activity (HepG2 [2]) was “inactive”.

With CS(=O)(=O)N(Cc1ccc(C=C2C(=O)NC(=O)NC2=O)cc1)C1CCN(C(=O)c2cccc(OC(F)(F)C(F)F)c2)CC1 the Activity (HepG2 [1]) was “inactive” and the Activity (HepG2 [2]) was “inactive”.

O=C1NC(=O)C(=Cc2ccc(C(=O)N3CCC(Nc4ccc([N+](=O)[O-])cn4)CC3)cc2)C(=O)N1 was tested, and the Activity (HepG2 [1]) was “inactive” and the Activity (HepG2 [2]) was “inactive”.
